Experimental data from ChEMBL document CHEMBL2040727, “Substituted thiazoles VI. Synthesis and antitumor activity of new 2-acetamido- and 2 or 3-propanamido-thiazole analogs” (2012).

Experiments:
Format in all cases: functional
SF-268 = test: Growth inhibition of human SF268 cells at 10 uM after 48 hrs by coulter counter analysis; details: SF-268, 48 h, read-out: GI
Procedure, shortened: (§1)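 Single-dose NCI 60-line panel screen of test compounds. Cells grown in RPMI 1640 with 10% FBS. Compounds dissolved in DMSO, then diluted in phosphate buffer saline (final DMSO below 1%). Wells run in duplicate at 6 × 10⁴ cells/ml. Controls held PBS and DMSO at matching dilutions. Incubation 48 h at 37 °C under humidified 5% CO2. Cells diluted tenfold in saline and counted by Coulter counter. Percent growth inhibition taken from mean-graph of treated-cell growth.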

HT-29 = test: Growth inhibition of human HT-29 cells at 10 uM after 48 hrs by coulter counter analysis; details: HT-29, 48 h, read-out: GI; procedure, shortened: as §1
SK-MEL-5 = test: Growth inhibition of human SK-MEL-5 cells at 10 uM after 48 hrs by coulter counter analysis; details: SK-MEL-5, 48 h, read-out: GI; procedure, shortened: as §1
LOX IMVI = test: Growth inhibition of human LOXIMVI cells at 10 uM after 48 hrs by coulter counter analysis; details: read-out: GI; procedure, shortened: as §1
PC-3 = test: Growth inhibition of human PC3 cells at 10 uM after 48 hrs by coulter counter analysis; details: PC-3, 48 h, read-out: GI; procedure, shortened: as §1
SK-MEL-28 = test: Growth inhibition of human SK-MEL-28 cells at 10 uM after 48 hrs by coulter counter analysis; details: SK-MEL-28, 48 h, read-out: GI; procedure, shortened: as §1
RPMI-8226 = test: Growth inhibition of human RPMI8226 cells at 10 uM after 48 hrs by coulter counter analysis; details: RPMI-8226, 48 h, read-out: GI; procedure, shortened: as §1
SF-539 = test: Growth inhibition of human SF539 cells at 10 uM after 48 hrs by coulter counter analysis; details: SF-539, 48 h, read-out: GI; procedure, shortened: as §1
RXF 393 = test: Growth inhibition of human RXF393 cells at 10 uM after 48 hrs by coulter counter analysis; details: RXF 393, 48 h, read-out: GI; procedure, shortened: as §1
MDA-MB-435 = test: Growth inhibition of human MDA-MB-435 cells at 10 uM after 48 hrs by coulter counter analysis; details: MDA-MB-435, 48 h, read-out: GI; procedure, shortened: as §1
SN12C = test: Growth inhibition of human SN12C cells at 10 uM after 48 hrs by coulter counter analysis; details: read-out: GI; procedure, shortened: as §1
[1] = Growth inhibition of human Hs 578T cells at 10 uM after 48 hrs by coulter counter analysis; details: read-out: GI; procedure, shortened: as §1
MDA-MB-468 = test: Growth inhibition of human MDA-MB-468 cells at 10 uM after 48 hrs by coulter counter analysis; details: MDA-MB-468, 48 h, read-out: GI; procedure, shortened: as §1
IGROV-1 = test: Growth inhibition of human IGROV1 cells at 10 uM after 48 hrs by coulter counter analysis; details: IGROV-1, 48 h, read-out: GI; procedure, shortened: as §1
HCC 2998 = test: Growth inhibition of human HCC2998 cells at 10 uM after 48 hrs by coulter counter analysis; details: HCC 2998, 48 h, read-out: GI; procedure, shortened: as §1
OVCAR-4 = test: Growth inhibition of human OVCAR4 cells at 10 uM after 48 hrs by coulter counter analysis; details: OVCAR-4, 48 h, read-out: GI; procedure, shortened: as §1
UACC-62 = test: Growth inhibition of human UACC62 cells at 10 uM after 48 hrs by coulter counter analysis; details: UACC-62, 48 h, read-out: GI
Procedure, shortened: (§2)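 Single-dose screen in the NCI 60 cell line panel. Cells grown in RPMI 1640 with 10% FBS. Compounds dissolved in DMSO and diluted in phosphate buffered saline, final DMSO under 1%. Duplicate wells seeded from culture at 6 × 10⁴ cells/ml. Incubated 48 h at 37 °C, humidified, 5% CO2. Cells diluted tenfold in saline and Coulter-counted. Percent growth inhibition computed against PBS/DMSO controls.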

NCI-H23 = test: Growth inhibition of human NCI-H23 cells at 10 uM after 48 hrs by coulter counter analysis; details: NCI-H23, 48 h, read-out: GI; procedure, shortened: as §1
T47D = test: Growth inhibition of human T47D cells at 10 uM after 48 hrs by coulter counter analysis; details: read-out: GI; procedure, shortened: as §2
SW-620 = test: Growth inhibition of human SW620 cells at 10 uM after 48 hrs by coulter counter analysis; details: SW-620, 48 h, read-out: GI; procedure, shortened: as §2
MDA-MB-231 = test: Growth inhibition of human MDA-MB-231 cells at 10 uM after 48 hrs by coulter counter analysis; details: MDA-MB-231, 48 h, read-out: GI; procedure, shortened: as §1
HOP-62 = test: Growth inhibition of human HOP62 cells at 10 uM after 48 hrs by coulter counter analysis; details: HOP-62, 48 h, read-out: GI; procedure, shortened: as §1
K562 = test: Growth inhibition of human K562 cells at 10 uM after 48 hrs by coulter counter analysis; details: K562, 48 h, read-out: GI; procedure, shortened: as §1
OVCAR-8 = test: Growth inhibition of human OVCAR8 cells at 10 uM after 48 hrs by coulter counter analysis; details: OVCAR-8, 48 h, read-out: GI; procedure, shortened: as §1
A498 = test: Growth inhibition of human A498 cells at 10 uM after 48 hrs by coulter counter analysis; details: A498, 48 h, read-out: GI; procedure, shortened: as §1
HCT-15 = test: Growth inhibition of human HCT15 cells at 10 uM after 48 hrs by coulter counter analysis; details: HCT-15, 48 h, read-out: GI; procedure, shortened: as §1
786-0 = test: Growth inhibition of human 786-0 cells at 10 uM after 48 hrs by coulter counter analysis; details: 786-0, 48 h, read-out: GI; procedure, shortened: as §1
CAKI-1 = test: Growth inhibition of human Caki1 cells at 10 uM after 48 hrs by coulter counter analysis; details: CAKI-1, 48 h, read-out: GI; procedure, shortened: as §1
UO-31 = test: Growth inhibition of human UO31 cells at 10 uM after 48 hrs by coulter counter analysis; details: UO-31, 48 h, read-out: GI; procedure, shortened: as §2
OVCAR-5 = test: Growth inhibition of human OVCAR5 cells at 10 uM after 48 hrs by coulter counter analysis; details: OVCAR-5, 48 h, read-out: GI; procedure, shortened: as §1
CCRF-CEM = test: Growth inhibition of human CCRF-CEM cells at 10 uM after 48 hrs by coulter counter analysis; details: read-out: GI; procedure, shortened: as §1
BT-549 = test: Growth inhibition of human BT549 cells at 10 uM after 48 hrs by coulter counter analysis; details: BT-549, 48 h, read-out: GI; procedure, shortened: as §1
Malme-3M = test: Growth inhibition of human MALME-3M cells at 10 uM after 48 hrs by coulter counter analysis; details: read-out: GI; procedure, shortened: as §1
NCI-H322M = test: Growth inhibition of human NCI-H322M cells at 10 uM after 48 hrs by coulter counter analysis; details: read-out: GI; procedure, shortened: as §1
NCI-H226 = test: Growth inhibition of human NCI-H226 cells at 10 uM after 48 hrs by coulter counter analysis; details: NCI-H226, 48 h, read-out: GI; procedure, shortened: as §1

Compound | inhibition of growth at 10 µM (SF-268) [%] | inhibition of growth at 10 µM (HT-29) [%] | inhibition of growth at 10 µM (SK-MEL-5) [%] | inhibition of growth at 10 µM (LOX IMVI) [%] | inhibition of growth at 10 µM (PC-3) [%] | inhibition of growth at 10 µM (SK-MEL-28) [%] | inhibition of growth at 10 µM (RPMI-8226) [%] | inhibition of growth at 10 µM (SF-539) [%] | inhibition of growth at 10 µM (RXF 393) [%] | inhibition of growth at 10 µM (MDA-MB-435) [%] | inhibition of growth at 10 µM (SN12C) [%] | inhibition of growth at 10 µM [1] [%] | inhibition of growth at 10 µM (MDA-MB-468) [%] | inhibition of growth at 10 µM (IGROV-1) [%] | inhibition of growth at 10 µM (HCC 2998) [%] | inhibition of growth at 10 µM (OVCAR-4) [%] | inhibition of growth at 10 µM (UACC-62) [%] | inhibition of growth at 10 µM (NCI-H23) [%] | inhibition of growth at 10 µM (T47D) [%] | inhibition of growth at 10 µM (SW-620) [%] | also measured
Cc1cnc(NC(=O)CN2CCN(C)CC2)s1 | < 10 | < 10 | < 10 | < 10 | < 10 | < 10 | < 10 | < 10 | < 10 | < 10 | < 10 | < 10 | < 10 | < 10 | < 10 | < 10 | < 10 | < 10 | < 10 | < 10 | inhibition of growth at 10 µM (MDA-MB-231): < 10%; inhibition of growth at 10 µM (HOP-62): < 10%; inhibition of growth at 10 µM (K562): < 10%; inhibition of growth at 10 µM (OVCAR-8): < 10%; inhibition of growth at 10 µM (A498): < 10%; inhibition of growth at 10 µM (HCT-15): < 10%; inhibition of growth at 10 µM (786-0): < 10%; inhibition of growth at 10 µM (CAKI-1): < 10%; inhibition of growth at 10 µM (UO-31): 10.2%; inhibition of growth at 10 µM (OVCAR-5): < 10%; inhibition of growth at 10 µM (CCRF-CEM): 75.5%; inhibition of growth at 10 µM (BT-549): < 10%; inhibition of growth at 10 µM (Malme-3M): < 10%; inhibition of growth at 10 µM (NCI-H322M): < 10%; inhibition of growth at 10 µM (NCI-H226): < 10%
Cc1cnc(NC(=O)CN2CCN(c3ccccc3)CC2)s1 | < 10 | < 10 | < 10 | < 10 | < 10 | < 10 | < 10 | < 10 | < 10 | < 10 | < 10 | < 10 | < 10 | < 10 | < 10 | < 10 | < 10 | < 10 | < 10 | < 10 | inhibition of growth at 10 µM (MDA-MB-231): < 10%; inhibition of growth at 10 µM (HOP-62): < 10%; inhibition of growth at 10 µM (K562): < 10%; inhibition of growth at 10 µM (OVCAR-8): < 10%; inhibition of growth at 10 µM (A498): < 10%; inhibition of growth at 10 µM (HCT-15): < 10%; inhibition of growth at 10 µM (786-0): < 10%; inhibition of growth at 10 µM (CAKI-1): < 10%; inhibition of growth at 10 µM (UO-31): 13.1%; inhibition of growth at 10 µM (OVCAR-5): < 10%; inhibition of growth at 10 µM (CCRF-CEM): 69.3%; inhibition of growth at 10 µM (BT-549): < 10%; inhibition of growth at 10 µM (Malme-3M): < 10%; inhibition of growth at 10 µM (NCI-H322M): < 10%; inhibition of growth at 10 µM (NCI-H226): < 10%
CC(C(=O)Nc1nccs1)N1CCN(C)CC1 (stereo not given) | < 10 | < 10 | < 10 | < 10 | < 10 | < 10 | < 10 | < 10 | < 10 | < 10 | < 10 | < 10 | < 10 | < 10 | < 10 | < 10 | < 10 | < 10 | < 10 | < 10 | inhibition of growth at 10 µM (MDA-MB-231): < 10%; inhibition of growth at 10 µM (HOP-62): < 10%; inhibition of growth at 10 µM (K562): < 10%; inhibition of growth at 10 µM (OVCAR-8): < 10%; inhibition of growth at 10 µM (A498): < 10%; inhibition of growth at 10 µM (HCT-15): < 10%; inhibition of growth at 10 µM (786-0): < 10%; inhibition of growth at 10 µM (CAKI-1): < 10%; inhibition of growth at 10 µM (UO-31): 19.4%; inhibition of growth at 10 µM (OVCAR-5): < 10%; inhibition of growth at 10 µM (CCRF-CEM): < 10%; inhibition of growth at 10 µM (BT-549): < 10%; inhibition of growth at 10 µM (Malme-3M): < 10%; inhibition of growth at 10 µM (NCI-H322M): < 10%; inhibition of growth at 10 µM (NCI-H226): < 10%
